The values below come from ChEMBL document CHEMBL4052644, “Synthesis of novel benzylidene analogues of betulinic acid as potent cytotoxic agents” (Eur J Med Chem, 2017).

Experiment [1] has as its system MCF7. Put plainly: Growth inhibition of human MCF7 cells at 10 uM after 48 hrs by SRB assay relative to control. The note with it: MCF7, 48 h, read-out: GI. Format: functional. In outline: (§1)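 Primary SRB screen of every compound at a single concentration of 10 µM. Growth inhibition is expressed relative to control.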
On the technique in general: The SRB assay estimates cell density from bound dye.

Experiment [2] concerns HCT-116. Briefly: Cytotoxicity against human HCT116 cells assessed as reduction in cell viability after 48 hrs by SRB assay. Format: functional, cell-based. To be noted: HCT-116, 48 h. In outline: (§2)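 SRB assay. Compounds active at 10 µM in the primary screen were retested at 1, 2.5 and 5 µM, and IC50 was calculated from these concentrations. The normal breast epithelial line fR2 was tested alongside the cancer lines.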

A short description of experiment [3]: Cytotoxicity against human FR2 cells assessed as reduction in cell viability after 48 hrs by SRB assay. The note with it: FR2, 48 h. Format: cell-based. In outline:
as §2

The subject of experiment [4] is MIA PaCa-2. Briefly: Cytotoxicity against human MIAPaCa2 cells assessed as reduction in cell viability after 48 hrs by SRB assay. Format: functional, cell-based. To be noted: MIA PaCa-2, 48 h. In outline:
as §2

Experiment [5] can be described thus: Selectivity index, ratio of IC50 for human FR2 cells to IC50 for human MIAPaCa2 cells. Format: functional. In short, it runs like this:
(§3)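 Selectivity index is the IC50 in normal breast epithelial fR2 cells divided by the IC50 in each cancer line. All IC50 values come from the SRB assay.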

Experiment [6] deals with MIA PaCa-2. Put plainly: Growth inhibition of human MIAPaCa2 at 10 uM after 48 hrs by SRB assay relative to control. Format: functional. To be noted: MIA PaCa-2, 48 h, read-out: GI. In outline:
as §1

Experiment [7] can be described thus: Selectivity index, ratio of IC50 for human FR2 cells to IC50 for human MCF7 cells. The class given is functional. In short, it runs like this: as §3
The subject of experiment [8] is A549. Briefly: Growth inhibition of human A549 cells at 10 uM after 48 hrs by SRB assay relative to control. The class given is functional. The note with it: A549, 48 h, read-out: GI. In outline:
as §1

For experiment [9], the system named is PC-3. Put plainly: Cytotoxicity against human PC3 cells assessed as reduction in cell viability after 48 hrs by SRB assay. The class given is functional, cell-based. To be noted: PC-3, 48 h. In outline: as §2
Experiment [10] in a line: Selectivity index, ratio of IC50 for human FR2 cells to IC50 for human PC3 cells. The class given is functional. In outline: as §3
Experiment [11] deals with A549. Put plainly: Cytotoxicity against human A549 cells assessed as reduction in cell viability after 48 hrs by SRB assay. To be noted: A549, 48 h. Format: functional, cell-based. In outline: as §2
The nature of experiment [12]: Selectivity index, ratio of IC50 for human FR2 cells to IC50 for human A549 cells. The class given is functional. In short, it runs like this: as §3
For experiment [13], the system named is PC-3. Put plainly: Growth inhibition of human PC3 cells at 10 uM after 48 hrs by SRB assay relative to control. The class given is functional. To be noted: PC-3, 48 h, read-out: GI. In short, it runs like this:
as §1

Experiment [14] in a line: Selectivity index, ratio of IC50 for human FR2 cells to IC50 for human HCT116 cells. The class given is functional. In short, it runs like this:
as §3

For experiment [15], the system named is MCF7. Briefly: Cytotoxicity against human MCF7 cells assessed as reduction in cell viability after 48 hrs by SRB assay. The note with it: MCF7, 48 h. Format: functional, cell-based. In outline: as §2
Experiment [16] relates to HCT-116. Put plainly: Growth inhibition of human HCT116 cells at 10 uM after 48 hrs by SRB assay relative to control. Format: functional. To be noted: HCT-116, 48 h, read-out: GI. In outline:
as §1

Bounds are passed on as bounds.

The term IC50 denotes the midpoint of a concentration-inhibition curve. Consider `C=C(C)[C@@H]1CC[C@]2(C(=O)O)CC[C@]3(C)[C@H](CC[C@@H]4[C@@]5(C)C/C(=C\c6ccc(OC)cc6)C(=O)C(C)(C)[C@@H]5CC[C@]43C)[C@@H]12`, for which the inhibition of growth at 10 µM is 88% in the experiment with MCF7 [1]; 71% with MIA PaCa-2 [6]; 94% in the experiment with A549 [8]; 81% with PC-3 [13]; 69% in the experiment with HCT-116 [16]. Besides, the concentration for half-maximal inhibition (IC50) in the experiment with HCT-116 [2] amounted to 5.4 µM; in [3] it was 23.9 µM; in the experiment with MIA PaCa-2 [4] it was 7.07 µM; with PC-3 [9], 6.8 µM; with A549 [11] it was 5.1 µM; in the experiment with MCF7 [15], 6.8 µM. Besides, the “Ratio IC50” value in experiment [5] turned out to be 3.387; in experiment [7], 3.522; in [10] it was 3.522; in [12], 4.696; in [14] it was 4.435.
Consider `C=C(C)[C@@H]1CC[C@]2(C(=O)O)CC[C@]3(C)[C@H](CC[C@@H]4[C@@]5(C)C/C(=C\c6cccc7ccccc67)C(=O)C(C)(C)[C@@H]5CC[C@]43C)[C@@H]12`, for which the inhibition of growth at 10 µM with MCF7 [1] was determined as 67%; in the experiment on MIA PaCa-2 [6], 64%; in the experiment on A549 [8], 90%; with PC-3 [13], 71%; in the experiment with HCT-116 [16] it was 62%. Also, the half-maximal inhibitory concentration (IC50) in the experiment with HCT-116 [2] came out at 8.4 µM; in experiment [3], 12.3 µM; with MIA PaCa-2 [4], 7.9 µM; in the experiment on PC-3 [9], 5.3 µM; with A549 [11], 3.09 µM; in the experiment with MCF7 [15], 8.6 µM. The “Ratio IC50” value in [5] is reported as 1.555; in experiment [7], 1.429; in experiment [10] it was 2.318; in experiment [12] it was 3.977; in experiment [14] it was 1.463.
As to `C=C(C)[C@@H]1CC[C@]2(C(=O)O)CC[C@]3(C)[C@H](CC[C@@H]4[C@@]5(C)C/C(=C\c6cccc(Br)c6)[C@H](O)C(C)(C)[C@@H]5CC[C@]43C)[C@@H]12`, the inhibition of growth at 10 µM in the experiment on MCF7 [1] was 65%; with MIA PaCa-2 [6], 22%; in the experiment with A549 [8], 90%; in the experiment with PC-3 [13], 59%; with HCT-116 [16], 46%. In addition, the IC50 with HCT-116 [2] was more than 10 µM; in experiment [3], 15 µM; with MIA PaCa-2 [4], 14.4 µM; in the experiment with PC-3 [9], 5.5 µM; in the experiment on A549 [11], 3.6 µM; with MCF7 [15], 8.06 µM. Further, the “Ratio IC50” value worked out at 1.041 in experiment [5], 1.86 in experiment [7], 2.72 in experiment [10] and 4.16 in experiment [12].
Take `C=C(C)[C@@H]1CC[C@]2(C(=O)O)CC[C@]3(C)[C@H](CC[C@@H]4[C@@]5(C)C/C(=C\c6ccc(Br)o6)C(=O)C(C)(C)[C@@H]5CC[C@]43C)[C@@H]12`: the inhibition of growth at 10 µM with MCF7 [1] is 92%; in the experiment with MIA PaCa-2 [6] it was 75%; in the experiment on A549 [8] it was 91%; in the experiment on PC-3 [13] it was 79%; with HCT-116 [16] it was 87%. The IC50 in the experiment on HCT-116 [2] is 2.9 µM; in [3], 13.6 µM; in the experiment on MIA PaCa-2 [4] it was 5.2 µM; in the experiment with PC-3 [9], 5.7 µM; in the experiment with A549 [11], 2.9 µM; in the experiment with MCF7 [15], 5.6 µM. In addition, the “Ratio IC50” value was found to be 2.619 in experiment [5]; 2.432 in experiment [7]; 2.389 in experiment [10]; 4.69 in experiment [12]; 4.696 in experiment [14].
For `C=C(C)[C@@H]1CC[C@]2(C(=O)O)CC[C@]3(C)[C@H](CC[C@@H]4[C@@]5(C)C/C(=C\c6cccc([N+](=O)[O-])c6)[C@H](O)C(C)(C)[C@@H]5CC[C@]43C)[C@@H]12`, the inhibition of growth at 10 µM in the experiment on MCF7 [1] worked out at 77%; in the experiment with MIA PaCa-2 [6], 80%; in the experiment on A549 [8], 92%; with PC-3 [13] it was 80%; in the experiment on HCT-116 [16], 88%. For the same compound, the 50% inhibitory concentration (IC50) stood at 3.9 µM in the experiment on HCT-116 [2]; 12.1 µM in experiment [3]; 6.7 µM with MIA PaCa-2 [4]; 4.1 µM with PC-3 [9]; 1.22 µM in the experiment with A549 [11]; 4.5 µM with MCF7 [15]. In addition, the “Ratio IC50” value in experiment [5] is 1.8; in experiment [7], 2.68; in experiment [10], 2.941; in experiment [12], 9.88; in [14] it was 3.092.
In the case of `C=C(C)[C@@H]1CC[C@]2(C(=O)O)CC[C@]3(C)[C@H](CC[C@@H]4[C@@]5(C)C/C(=C\c6ccc(F)c(Br)c6)C(=O)C(C)(C)[C@@H]5CC[C@]43C)[C@@H]12`, the inhibition of growth at 10 µM with MCF7 [1] was found to be 85%; with MIA PaCa-2 [6], 82%; in the experiment with A549 [8], 89%; in the experiment on PC-3 [13], 71%; in the experiment on HCT-116 [16], 89%. The IC50 was 5.8 µM in the experiment on HCT-116 [2]; 47.2 µM in experiment [3]; 6.9 µM in the experiment on MIA PaCa-2 [4]; 8.02 µM in the experiment with PC-3 [9]; 3.9 µM in the experiment with A549 [11]; 7.07 µM in the experiment with MCF7 [15]. For the same compound, the “Ratio IC50” value in [5] is on record as 6.836; in experiment [7], 6.671; in [10] it was 5.881; in experiment [12], 12.09; in experiment [14], 8.132.
For `C=C(C)[C@@H]1CC[C@]2(C(=O)O)CC[C@]3(C)[C@H](CC[C@@H]4[C@@]5(C)C/C(=C\c6ccc(OC)cc6)[C@H](O)C(C)(C)[C@@H]5CC[C@]43C)[C@@H]12`, the inhibition of growth at 10 µM was determined as 69% with MCF7 [1]; 67% with MIA PaCa-2 [6]; 54% in the experiment with A549 [8]; 52% in the experiment with PC-3 [13]; 63% with HCT-116 [16]. For the same compound, the IC50 turned out to be 4.9 µM in the experiment with HCT-116 [2]; 21.6 µM in experiment [3]; 6.4 µM in the experiment on MIA PaCa-2 [4]; 7.4 µM in the experiment on PC-3 [9]; 4.3 µM in the experiment with A549 [11]; 6.9 µM in the experiment on MCF7 [15]. Besides, the “Ratio IC50” value in experiment [5] was 3.37; in experiment [7], 3.126; in experiment [10], 2.914; in experiment [12], 5.016; in experiment [14], 4.402.
Consider `C=C(C)[C@@H]1CC[C@]2(C(=O)O)CC[C@]3(C)[C@H](CC[C@@H]4[C@@]5(C)C/C(=C\c6ccc(F)cc6)C(=O)C(C)(C)[C@@H]5CC[C@]43C)[C@@H]12`, for which the inhibition of growth at 10 µM in the experiment with MCF7 [1] was 95%; with MIA PaCa-2 [6] it was 96%; in the experiment on A549 [8], 92%; with PC-3 [13], 95%; with HCT-116 [16], 99%. In addition, the IC50 with HCT-116 [2] was 3.6 µM; in experiment [3], 71.1 µM; in the experiment with MIA PaCa-2 [4], 5.4 µM; in the experiment on PC-3 [9] it was 6.4 µM; in the experiment with A549 [11], 2.6 µM; with MCF7 [15], 4.4 µM. The “Ratio IC50” value came to 13.15 in [5]; 16.15 in experiment [7]; 11.1 in experiment [10]; 27.33 in [12]; 19.73 in experiment [14].
As for `C=C(C)[C@@H]1CC[C@]2(C(=O)O)CC[C@]3(C)[C@H](CC[C@@H]4[C@@]5(C)C/C(=C\c6ccccc6Br)C(=O)C(C)(C)[C@@H]5CC[C@]43C)[C@@H]12`, the inhibition of growth at 10 µM was found to be 80% with MCF7 [1]; 81% in the experiment on MIA PaCa-2 [6]; 90% in the experiment on A549 [8]; 77% with PC-3 [13]; 86% in the experiment with HCT-116 [16]. Besides, the IC50 was determined as 4.3 µM in the experiment on HCT-116 [2]; 19 µM in [3]; 4.04 µM in the experiment on MIA PaCa-2 [4]; 7.6 µM in the experiment on PC-3 [9]; 6.1 µM with A549 [11]; 7.7 µM with MCF7 [15]. The “Ratio IC50” value in experiment [5] is on record as 4.698; in experiment [7], 2.464; in [10], 2.497; in experiment [12] it was 3.111; in experiment [14] it was 4.413.
